Measurements: PMC9302689 (British Journal of Clinical Pharmacology, 2022)

System: healthy male subjects
Assay: Pharmaco-EEG
Format: in vivo, human
Conditions: 12-hour post-dose period
In short: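 Continuous EEG was recorded from 21 electrodes placed by the 10–20 system, with mastoid electrodes replacing the earlobe ones. Recordings followed IPEG guidelines, twice pre-dose and at 0.5–10 h post-dose. Power spectra for Fz-Cz and Pz-O derivations were split into bands to give total band power (μV). Values were ln-transformed, analysed by MMRM over 12 h against pooled placebo, and back-transformed.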

CN1CCC23CCCCC2C1Cc1ccc(C(N)=O)cc13 (stereo not drawn) [ALKS 7119, (9α, 13α)‐17‐methylmorphinan‐3‐carboxamide]
Theta-power Pz-Oz, LSM CFB (75 mg single oral dose): 0.12 Hz | Theta-power Pz-Oz, estimate of difference compared to placebo (75 mg single oral dose): 0.05 [−0.20, 0.28] P = .69 Hz | Alpha-power Fz-Cz, LSM CFB (100 mg single oral dose): 0.06 Hz | Alpha-power Pz-Oz, LSM CFB (100 mg single oral dose): 0.12 Hz | Alpha-power Pz-Oz, estimate of difference compared to placebo (100 mg single oral dose): 0.02 [−0.23, 0.28] P = .85 Hz | Beta-power Fz-Cz, LSM CFB (100 mg single oral dose): 0.08 Hz | Beta-power Fz-Cz, estimate of difference compared to placebo (100 mg single oral dose): −0.03 [−0.25, 0.19] P = .77 Hz | Beta-power Pz-Oz, LSM CFB (100 mg single oral dose): 0.25 Hz | Beta-power Pz-Oz, estimate of difference compared to placebo (100 mg single oral dose): 0.12 [−0.07, 0.32] P = .22 Hz | Delta-power Fz-Cz, LSM CFB (100 mg single oral dose): −0.03 Hz | Delta-power Fz-Cz, estimate of difference compared to placebo (100 mg single oral dose): −0.13 [−0.34, 0.08] P = .22 Hz | Delta-power Pz-Oz, LSM CFB (100 mg single oral dose): 0.08 Hz | Delta-power Pz-Oz, estimate of difference compared to placebo (100 mg single oral dose): 0.02 [−0.21, 0.25] P = .89 Hz | Gamma-power Fz-Cz, LSM CFB (100 mg single oral dose): 0.1 Hz | Gamma-power Fz-Cz, estimate of difference compared to placebo (100 mg single oral dose): <−0.01 [−0.20, 0.21] P = .99 Hz | Gamma-power Pz-Oz, LSM CFB (100 mg single oral dose): 0.27 Hz | Gamma-power Pz-Oz, estimate of difference compared to placebo (100 mg single oral dose): 0.06 [−0.19, 0.32] P = .63 Hz | Theta-power Fz-Cz, LSM CFB (100 mg single oral dose): 0.03 Hz | Theta-power Fz-Cz, estimate of difference compared to placebo (100 mg single oral dose): −0.04 [−0.27, 0.19] P = .72 Hz | Theta-power Pz-Oz, LSM CFB (100 mg single oral dose): 0.14 Hz | Theta-power Pz-Oz, estimate of difference compared to placebo (100 mg single oral dose): 0.08 [−0.16, 0.30] P = .56 Hz | Alpha-power Fz-Cz, LSM CFB (125 mg single oral dose): 0.05 Hz | Alpha-power Fz-Cz, estimate of difference compared to placebo (125 mg single oral dose): −0.17 [−1.24,‐.89] P = .75 Hz | Alpha-power Pz-Oz, LSM CFB (125 mg single oral dose): 0.11 Hz | Alpha-power Pz-Oz, estimate of difference compared to placebo (125 mg single oral dose): 0.01 [−0.25, 0.27] P = .93 Hz | Beta-power Fz-Cz, LSM CFB (125 mg single oral dose): 0.12 Hz | Beta-power Fz-Cz, estimate of difference compared to placebo (125 mg single oral dose): 0.01 [−0.21, 0.23] P = .93 Hz | Beta-power Pz-Oz, LSM CFB (125 mg single oral dose): 0.14 Hz | Beta-power Pz-Oz, estimate of difference compared to placebo (125 mg single oral dose): 0.02 [−0.18, 0.22] P = .87 Hz | Delta-power Fz-Cz, LSM CFB (125 mg single oral dose): 0.09 Hz | Delta-power Fz-Cz, estimate of difference compared to placebo (125 mg single oral dose): −0.01 [0.22, 0.20] P = .90 Hz | Delta-power Pz-Oz, LSM CFB (125 mg single oral dose): 0.22 Hz | Delta-power Pz-Oz, estimate of difference compared to placebo (125 mg single oral dose): 0.15 [−0.08, 0.39] P = .19 Hz | Gamma-power Fz-Cz, LSM CFB (125 mg single oral dose): 0.12 Hz | Gamma-power Fz-Cz, estimate of difference compared to placebo (125 mg single oral dose): 0.02 [−0.18, 0.22] P = .85 Hz | Gamma-power Pz-Oz, LSM CFB (125 mg single oral dose): 0.12 Hz | Gamma-power Pz-Oz, estimate of difference compared to placebo (125 mg single oral dose): −0.09 [−0.35, 0.17] P = .49 Hz | Theta-power Fz-Cz, LSM CFB (125 mg single oral dose): 0.1 Hz | Theta-power Fz-Cz, estimate of difference compared to placebo (125 mg single oral dose): 0.03 [−0.20, 0.25] P = .82 Hz | Theta-power Pz-Oz, LSM CFB (125 mg single oral dose): 0.15 Hz | Theta-power Pz-Oz, estimate of difference compared to placebo (125 mg single oral dose): 0.08 [−0.15, 0.31] P = .50 Hz | Alpha-power Fz-Cz, LSM CFB (150 mg single oral dose): 0.15 Hz | Alpha-power Pz-Oz, LSM CFB (150 mg single oral dose): −0.07 Hz | Alpha-power Pz-Oz, estimate of difference compared to placebo (150 mg single oral dose): −0.17 [−0.43, 0.09] P = .19 Hz | Beta-power Fz-Cz, LSM CFB (150 mg single oral dose): 0.11 Hz | Beta-power Fz-Cz, estimate of difference compared to placebo (150 mg single oral dose): −0.01 [−0.22, 0.22] P = .97 Hz | Beta-power Pz-Oz, LSM CFB (150 mg single oral dose): −0.07 Hz | Beta-power Pz-Oz, estimate of difference compared to placebo (150 mg single oral dose): −0.19 [−0.39, 0.01] P = .06 Hz | Delta-power Fz-Cz, LSM CFB (150 mg single oral dose): −0.08 Hz | Delta-power Fz-Cz, estimate of difference compared to placebo (150 mg single oral dose): −0.19 [−0.41, 0.03] P = .08 Hz | Delta-power Pz-Oz, LSM CFB (150 mg single oral dose): 0.02 Hz | Delta-power Pz-Oz, estimate of difference compared to placebo (150 mg single oral dose): −0.04 [−0.27, 0.19] P = .71 Hz | Gamma-power Fz-Cz, LSM CFB (150 mg single oral dose): 0.14 Hz | Gamma-power Fz-Cz, estimate of difference compared to placebo (150 mg single oral dose): 0.04 [−0.16, 0.24] P = .71 Hz | Gamma-power Pz-Oz, LSM CFB (150 mg single oral dose): 0.09 Hz | Gamma-power Pz-Oz, estimate of difference compared to placebo (150 mg single oral dose): −0.12 [−0.37, 0.14] P = .37 Hz | Theta-power Fz-Cz, LSM CFB (150 mg single oral dose): 0 Hz | Theta-power Fz-Cz, estimate of difference compared to placebo (150 mg single oral dose): −0.07 [−0.31, 0.16] P = .54 Hz | Theta-power Pz-Oz, LSM CFB (150 mg single oral dose): 0 Hz | Theta-power Pz-Oz, estimate of difference compared to placebo (150 mg single oral dose): −0.07 [−0.31, 0.16] P = .53 Hz | Alpha-power Fz-Cz, LSM CFB (175 mg single oral dose): 0.02 Hz | Alpha-power Fz-Cz, estimate of difference compared to placebo (175 mg single oral dose): −0.15 [−1.19, 0.9] P = .78 Hz | Alpha-power Pz-Oz, LSM CFB (175 mg single oral dose): −0.02 Hz | Alpha-power Pz-Oz, estimate of difference compared to placebo (175 mg single oral dose): −0.12 [−0.37, 0.14] P = .36 Hz | Beta-power Fz-Cz, LSM CFB (175 mg single oral dose): 0.08 Hz | Beta-power Fz-Cz, estimate of difference compared to placebo (175 mg single oral dose): −0.04 [−0.26, 0.18] P = .73 Hz | Beta-power Pz-Oz, LSM CFB (175 mg single oral dose): 0.01 Hz | Beta-power Pz-Oz, estimate of difference compared to placebo (175 mg single oral dose): −0.12 [−0.32, 0.08] P = .24 Hz | Delta-power Fz-Cz, LSM CFB (175 mg single oral dose): 0.09 Hz | Delta-power Fz-Cz, estimate of difference compared to placebo (175 mg single oral dose): −0.01 [−0.23, 0.20] P = .91 Hz | Delta-power Pz-Oz, LSM CFB (175 mg single oral dose): −0.07 Hz | Delta-power Pz-Oz, estimate of difference compared to placebo (175 mg single oral dose): −0.13 [−0.36, 0.11] P = .26 Hz | Gamma-power Fz-Cz, LSM CFB (175 mg single oral dose): 0.16 Hz | Gamma-power Fz-Cz, estimate of difference compared to placebo (175 mg single oral dose): 0.06 [−0.14, 0.26] P = .57 Hz | Gamma-power Pz-Oz, LSM CFB (175 mg single oral dose): 0.03 Hz | Gamma-power Pz-Oz, estimate of difference compared to placebo (175 mg single oral dose): −0.18 [−0.43, 0.08] P = .17 Hz | Theta-power Fz-Cz, LSM CFB (175 mg single oral dose): 0.08 Hz | Theta-power Pz-Oz, LSM CFB (175 mg single oral dose): −0.07 Hz | Theta-power Pz-Oz, estimate of difference compared to placebo (175 mg single oral dose): −0.14 [−0.37, 0.10] P = .25 Hz | Alpha-power Fz-Cz, LSM CFB (200 mg single oral dose): 0.01 Hz | Alpha-power Fz-Cz, estimate of difference compared to placebo (200 mg single oral dose): −0.28 [−1.39, 0.82] P = .61 Hz | Alpha-power Pz-Oz, LSM CFB (200 mg single oral dose): 0.24 Hz | Alpha-power Pz-Oz, estimate of difference compared to placebo (200 mg single oral dose): 0.14 [−0.11, 0.40] P = .27 Hz | Beta-power Fz-Cz, LSM CFB (200 mg single oral dose): 0.07 Hz | Beta-power Fz-Cz, estimate of difference compared to placebo (200 mg single oral dose): −0.05 [−0.27, 0.17] P = .67 Hz | Beta-power Pz-Oz, LSM CFB (200 mg single oral dose): 0.2 Hz | Beta-power Pz-Oz, estimate of difference compared to placebo (200 mg single oral dose): 0.07 [−0.12, 0.27] P = .46 Hz | Delta-power Fz-Cz, LSM CFB (200 mg single oral dose): 0.02 Hz | Delta-power Fz-Cz, estimate of difference compared to placebo (200 mg single oral dose): −0.08 [−0.29, 0.13] P = .45 Hz | Delta-power Pz-Oz, LSM CFB (200 mg single oral dose): 0.26 Hz | Delta-power Pz-Oz, estimate of difference compared to placebo (200 mg single oral dose): 0.20 [−0.04, 0.43] P = .10 Hz | Gamma-power Fz-Cz, LSM CFB (200 mg single oral dose): 0.21 Hz | Gamma-power Fz-Cz, estimate of difference compared to placebo (200 mg single oral dose): 0.11 [−0.09, 0.31] P = .29 Hz | Gamma-power Pz-Oz, LSM CFB (200 mg single oral dose): 0.31 Hz | Gamma-power Pz-Oz, estimate of difference compared to placebo (200 mg single oral dose): 0.11 [−0.15, 0.36] P = .40 Hz | Theta-power Fz-Cz, LSM CFB (200 mg single oral dose): 0.07 Hz | Theta-power Pz-Oz, LSM CFB (200 mg single oral dose): 0.25 Hz | Theta-power Pz-Oz, estimate of difference compared to placebo (200 mg single oral dose): 0.18 [−0.05, 0.41] P = .13 Hz
